The results in this text go back to ChEMBL document CHEMBL1131622, “(+/-)-trans-2-[3-methoxy-4-(4-chlorophenylthioethoxy)-5-(N-methyl-N- hydroxyureidyl)methylphenyl]-5-(3,4, 5-trimethoxyphenyl)tetrahydrofuran (CMI-392), a potent dual 5-lipoxygenase inhibitor and platelet-activating factor receptor antagonist” (J Med Chem, 1998).

Several values for one entry are separate records, joined by “and”; a condition that tells them apart may be missing. Identical values can stand only once.

The species named for data set [1] is Homo sapiens. Kind of data set: (§1) Compound was evaluated for inhibiting production of LTB4 in calcium Ionophore (A23187) activated human whole blood. The class given is functional. The essentials: (§2)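 Heparinized human whole blood (1 mL) preincubated with compound in DMSO 15 min at 37 °C, then stimulated with A23187 (50 μM final) 30 min at 37 °C; plasma LTB4 measured by EIA. IC50 by regression; percent inhibition also reported at 3 μM.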

The target of data set [2] is T1, Polyunsaturated fatty acid 5-lipoxygenase (Rattus norvegicus, UniProt P12527).
T1 sequence (P12527 whole entry): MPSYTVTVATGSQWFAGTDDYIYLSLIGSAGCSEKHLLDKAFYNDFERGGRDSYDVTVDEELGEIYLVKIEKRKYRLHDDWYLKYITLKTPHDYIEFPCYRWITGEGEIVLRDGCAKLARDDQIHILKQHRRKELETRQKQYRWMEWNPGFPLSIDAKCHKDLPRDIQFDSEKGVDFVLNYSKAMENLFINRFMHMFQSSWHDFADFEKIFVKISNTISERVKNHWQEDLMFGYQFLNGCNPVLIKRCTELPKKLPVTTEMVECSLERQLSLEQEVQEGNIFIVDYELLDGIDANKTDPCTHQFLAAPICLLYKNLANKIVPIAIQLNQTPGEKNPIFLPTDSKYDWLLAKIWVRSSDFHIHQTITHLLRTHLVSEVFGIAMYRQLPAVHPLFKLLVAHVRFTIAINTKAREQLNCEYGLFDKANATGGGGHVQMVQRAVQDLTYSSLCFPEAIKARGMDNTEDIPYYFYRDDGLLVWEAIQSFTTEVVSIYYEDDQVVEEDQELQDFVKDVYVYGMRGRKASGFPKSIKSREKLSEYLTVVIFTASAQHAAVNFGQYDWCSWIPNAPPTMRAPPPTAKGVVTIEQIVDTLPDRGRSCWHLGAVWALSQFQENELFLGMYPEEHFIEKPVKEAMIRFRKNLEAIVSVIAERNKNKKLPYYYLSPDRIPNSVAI
Nature of the data set: Inhibition of 5-lipoxygenase mediated conversion of [14C]arachidonic acid to leukotrienes in RBL-2H3 cells. It counts as cell-based. The essentials:
(§3)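 Lysate plus compound (DMSO) in buffer with 0.1 M NaCl, 0.7 mM CaCl2, 20 min room temperature, then [14C]AA substrate mix 5 min 37 °C. Products extracted, resolved by silica TLC, autoradiography/densitometry; IC50 by regression.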

For data set [3], the system named is Mus musculus. Nature of the data set: (§4) In vivo activity against acute TPA-induced ear edema in mouse. It counts as functional. The essentials:
(§5)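 Mice, 8 per group, TPA in acetone (10 μL) applied topically to both ear surfaces with or without drug. Sacrifice at 6 h; punch biopsies weighed, MPO measured spectrophotometrically in homogenized tissue, histology also done; compared with maximal control.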

Data set [4] deals with Mus musculus. The data set is described as §4. The class given is functional. In outline:
as §5
The source holds these as a separate data set.

For data set [5], the target named is Platelet-activating factor receptor (Homo sapiens, UniProt P25105). Nature of the data set: Displacement of [3H]PAF from PAF receptor of human platelet membranes. On the technique in general: Displacement assays read how much labelled ligand stays bound in the presence of the test substance.
Platelet-activating factor receptor, sequence (P25105 whole entry): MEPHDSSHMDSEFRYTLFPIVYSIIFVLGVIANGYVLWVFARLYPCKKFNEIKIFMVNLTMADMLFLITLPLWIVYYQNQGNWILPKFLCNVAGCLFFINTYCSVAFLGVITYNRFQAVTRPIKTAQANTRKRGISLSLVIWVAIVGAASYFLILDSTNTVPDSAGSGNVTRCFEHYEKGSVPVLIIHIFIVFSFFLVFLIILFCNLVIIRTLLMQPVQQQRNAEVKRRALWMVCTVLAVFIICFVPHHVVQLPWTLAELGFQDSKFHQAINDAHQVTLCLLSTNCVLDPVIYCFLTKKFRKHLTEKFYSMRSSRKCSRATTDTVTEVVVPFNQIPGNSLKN
For data set [6], the species on record is Homo sapiens. Nature of the data set: In vitro inhibition of LTB4 production in human whole blood. The class given is functional. In outline: as §2
The nature of data set [7]: Half-life was determined. The class given is ADME. Conditions: human.
The test system of data set [8] is Mus musculus. Nature of the data set: In vivo activity against arachidonic acid induced ear edema in mouse. It counts as functional. The essentials:
(§6)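 Compound given iv at 3 mg/kg in 0.5% DMSO saline 15 min before topical arachidonic acid (0.5 mg in acetone/pyridine/water 97:2:1) on both ears of mice. Sacrifice at 1 h; 7-mm ear punches weighed, edema as mean wet weight.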

The subject of data set [9] is Mus musculus. Nature of the data set: In vivo inhibition against arachidonic acid induced ear Edema in mice at a concentration of 3 mg/kg. It counts as functional. The essentials:
as §6

Data set [10] in a line: In vivo activity against platelet activating factor (PAF)-induced hemoconcentration in mouse. The class given is functional. The essentials: (§7)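 Mice given compound iv at 3 mg/kg in 0.5% DMSO saline, then PAF (10 μg, in 0.25% BSA/saline) iv by tail vein 15 min later. Tail blood taken 15 min after PAF for hematocrit; percent inhibition relative to vehicle control.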
The test system of data set [11] is Mus musculus. Nature of the data set: In vivo activity against chronic TPA-induced ear edema in mouse. The class given is functional. In outline:
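Mice, 8 per group, TPA in acetone (10 μL) applied topically to both ears once a day every 2 days for 10 days. Drug applied topically twice daily over the last 3 days. Punch biopsies weighed; MPO measured spectrophotometrically; histology also done.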

Data set [12] relates to Mus musculus. Nature of the data set: In vivo inhibition against PAF induced hemoconcentration in mice at a concentration of 3 mg/kg. It counts as functional. In outline:
as §7

The species entered for data set [13] is Homo sapiens. Described as §1. Further details: concentration or dose not given beside the values. It counts as functional. In outline: as §2
The target in data set [14] is T1, Polyunsaturated fatty acid 5-lipoxygenase. Nature of the data set: 5-lipoxygenase inhibitory activity determined by measuring the conversion of [14C]arachidonic acid to leukotrienes in RBL-2H3 cell using thin-layer chromatography. It counts as cell-based. The essentials:
as §3

Turning to `CCCCN(O)C(=O)Nc1cc([C@@H]2CC[C@@H](c3cc(OC)c(OC)c(OC)c3)O2)cc(OC)c1OCCC`, the IC50 in the data set filed under Homo sapiens [1] was found to be 3500 nM.

On to `CC(C#Cc1ccc(Oc2ccc(F)cc2)o1)N(O)C(N)=O` (stereo not drawn), for which the figures for the 50% inhibitory concentration (IC50) (in data set [2]; in the data set filed under Homo sapiens [1]) were 298 nM and 100 nM, respectively.

For the compound `COc1cc([C@@H]2CC[C@@H](c3cc(OC)c(OC)c(OC)c3)O2)cc(CNC(=O)N(C)O)c1OCCSc1ccc(Cl)cc1` (racemic), the ED50 with Mus musculus [3] was 269 ug ear-1; in the data set on Mus musculus [4], 299 ug ear-1; in the data set on Mus musculus [8], 1.8 mg/kg; in data set [10], 2.2 mg/kg; in the data set on Mus musculus [11] it was 552 ug ear-1 and 580 ug ear-1. Besides, the concentration for half-maximal inhibition (IC50) in data set [5] worked out at 10 nM; in the data set listed under Homo sapiens [6], 7800 nM; in data set [2], 100 nM; in the data set listed under Homo sapiens [1], 7800 nM. In data set [7], this compound displayed a half-life of 30 min. Besides, the inhibition in vivo at 3 mg/kg in the data set with Mus musculus [9] was found to be 46%; in the data set with Mus musculus [12], 56%.

With `CCCCN(O)C(=O)Nc1cc([C@@H]2CC[C@@H](c3cc(OC)c(OC)c(OC)c3)O2)cc(OC)c1OCCSc1ccccc1Br` (racemic), the half-inhibitory concentration (IC50) in data set [5] is 23 nM; in data set [2] it was 33 nM. In the data set listed under Homo sapiens [13], the Inhibition is listed as 48%. In addition, the inhibition in vivo at 3 mg/kg with Mus musculus [9] stood at 26%; with Mus musculus [12] it was 34%.

On to `CCCCN(O)C(=O)Nc1cc([C@@H]2CC[C@@H](c3cc(OC)c(OC)c(OC)c3)O2)cc(OC)c1OCCSc1cccc(Br)c1` (racemic), for which the IC50 in data set [5] was determined as 22 nM; in data set [2], 43 nM; in the data set filed under Homo sapiens [1], 7500 nM. The figures for the inhibition in vivo at 3 mg/kg in the data set on Mus musculus [9] and with Mus musculus [12] were 40% and 28%, respectively.

`CCCCN(O)C(=O)Nc1cc([C@@H]2CC[C@@H](c3cc(OC)c(OC)c(OC)c3)O2)cc(OC)c1OCCSc1ccc(Br)cc1` (racemic): the IC50 worked out at 21 nM in data set [5], 19 nM in [2] and 1200 nM in the data set listed under Homo sapiens [1].

Turning to `CCCCN(O)C(=O)Nc1cc([C@@H]2CC[C@@H](c3cc(OC)c(OC)c(OC)c3)O2)cc(OC)c1OCCSc1ccc(Cl)c(Cl)c1` (racemic), the IC50 in data set [5] is 45 nM; in [2], 17 nM. Moreover, the Inhibition in the data set filed under Homo sapiens [13] turned out to be 61%. In addition, the inhibition in vivo at 3 mg/kg in the data set with Mus musculus [9] and in the data set on Mus musculus [12] was 26% each time.

Regarding `CCCCN(O)C(=O)Nc1cc([C@@H]2CC[C@@H](c3cc(OC)c(OC)c(OC)c3)O2)cc(OC)c1OCCSc1c(F)c(F)cc(F)c1F` (racemic), the half-maximal inhibitory concentration (IC50) in data set [5] was found to be 2 nM; in data set [2], 118 nM. In addition, in the data set listed under Homo sapiens [13], the Inhibition came to 3%. Further, the results for the inhibition in vivo at 3 mg/kg with Mus musculus [9] and in the data set with Mus musculus [12] were 30% and 59%, respectively.

`CCCCN(O)C(=O)Nc1cc([C@@H]2CC[C@@H](c3cc(OC)c(OC)c(OC)c3)O2)cc(OC)c1OCCS(=O)(=O)c1ccc(Br)cc1` (racemic): in data set [5], the half-inhibitory concentration (IC50) turned out to be 38 nM. For the same compound, the Inhibition in the data set listed under Homo sapiens [13] is 72%. In addition, the inhibition in vivo at 3 mg/kg in the data set on Mus musculus [9] was 35%; in the data set with Mus musculus [12], 29%.

As to `CCCCN(O)C(=O)Nc1cc([C@@H]2CC[C@@H](c3cc(OC)c(OC)c(OC)c3)O2)cc(OC)c1OCCSc1ccc(Cl)cc1` (racemic), the IC50 is 58 nM in data set [14], 20 nM in data set [5] and 6500 nM in the data set filed under Homo sapiens [1]. The inhibition in vivo at 3 mg/kg was determined as 39% in the data set with Mus musculus [9] and 43% in the data set on Mus musculus [12].

With `CCCCN(O)C(=O)Nc1cc([C@@H]2CC[C@@H](c3cc(OC)c(OC)c(OC)c3)O2)cc(OC)c1OCCSc1ccc(OC)cc1` (racemic), the half-inhibitory concentration (IC50) in [5] amounted to 39 nM; in data set [2], 71 nM. Moreover, the Inhibition in the data set filed under Homo sapiens [13] came out at 32%. Moreover, the inhibition in vivo at 3 mg/kg in the data set with Mus musculus [9] came to 3%; with Mus musculus [12], 24%.

In data set [5], `CCCCN(O)C(=O)NCc1cc([C@@H]2CC[C@@H](c3cc(OC)c(OC)c(OC)c3)O2)cc(OC)c1OCCSc1ccc(Cl)cc1` (racemic) gave an IC50 of 167 nM. Further, in the data set listed under Homo sapiens [13], the Inhibition was 26%.

Turning to `CCCCN(O)C(=O)Nc1cc([C@@H]2CC[C@@H](c3cc(OC)c(OC)c(OC)c3)O2)cc(OC)c1OCCS(=O)(=O)c1c(F)c(F)cc(F)c1F` (racemic), the IC50 in data set [5] was found to be 285 nM; in data set [2] it was 520 nM. Also, the inhibition in vivo at 3 mg/kg with Mus musculus [9] came out at 12%; in the data set with Mus musculus [12], 50%.

For the compound `CCCCN(O)C(=O)Nc1cc([C@@H]2CC[C@@H](c3cc(OC)c(OC)c(OC)c3)O2)cc(OC)c1OCCS(=O)(=O)c1ccccc1Br` (racemic), the 50% inhibitory concentration (IC50) was found to be 25 nM in [5] and 161 nM in [2]. Moreover, in the data set filed under Homo sapiens [13], the Inhibition is 19%. The compound also registered an inhibition in vivo at 3 mg/kg with Mus musculus [12] of 60%.

In the case of `CC(c1cc2ccccc2s1)N(O)C(N)=O` (stereo not drawn) [ZILEUTON], in the data set listed under Homo sapiens [13], the Inhibition is 1%.

What is called IC50 is the concentration that inhibits the measured activity by half. As usually defined, the half-life is how long it takes for the measured level to halve. For orientation: inhibition in vivo means the share of the control response that was lost under treatment. Broadly, the Inhibition is the percentage by which the read-out fell short of the control.
